ChEMBL document CHEMBL3632562, “Diethylstilbestrol-scaffold-based pregnane X receptor modulators” (Eur J Med Chem, 2015)
Each block holds one molecule with its values, some of them ahead of it. The source made the active and inactive calls. No cut-off for these calls is given here.

Tests used:
[1] = biological target: T1, Nuclear receptor subfamily 1 group I member 2 (Homo sapiens, UniProt O75469); test: Antagonist activity at full length human PXR transfected in human HepG2 cells assessed as reduction in rifaximin-induced receptor transactivation at 50 uM after 18 hrs by luciferase reporter assay; format: cell-based; conditions: hepg2, 18 h
T1 sequence (O75469 whole entry): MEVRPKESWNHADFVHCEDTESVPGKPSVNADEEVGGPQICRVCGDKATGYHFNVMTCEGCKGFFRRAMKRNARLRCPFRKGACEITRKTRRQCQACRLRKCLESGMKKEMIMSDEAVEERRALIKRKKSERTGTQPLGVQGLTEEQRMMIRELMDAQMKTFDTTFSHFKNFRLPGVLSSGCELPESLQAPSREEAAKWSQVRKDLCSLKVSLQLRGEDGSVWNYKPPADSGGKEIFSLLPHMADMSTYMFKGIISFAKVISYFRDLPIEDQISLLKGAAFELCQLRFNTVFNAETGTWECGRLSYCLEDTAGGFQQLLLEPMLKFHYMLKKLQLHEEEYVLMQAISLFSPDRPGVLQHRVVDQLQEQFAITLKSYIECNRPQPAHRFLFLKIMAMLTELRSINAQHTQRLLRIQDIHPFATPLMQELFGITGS
In short: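 HepG2 (5 × 10⁴ cells/well, MEM/10% FBS) transiently transfected with full-length human PXR, RXR, PXRE-luciferase reporter and Renilla vectors, then treated 18 h with rifaximin (10 μM) plus compound (50 μM). Luciferase read-out normalised as RLU/Renilla RRU; p < 0.05 significance.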

[2] = biological target: T1, Nuclear receptor subfamily 1 group I member 2; test: Antagonist activity at full length human PXR transfected in human HepG2 cells assessed as reduction in rifaximin-induced receptor transactivation after 18 hrs by luciferase reporter assay; format: cell-based; conditions: for inhibition (INH): human, hepg2, 18 h
In short: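 Rifaximin-stimulated (10 μM) HepG2 transiently co-transfected with 75 ng pSG5-hPXRT1, 75 ng pSG5-RXR, 250 ng pGL3(henance)PXRE reporter and 100 ng pGL4.70-Renilla, then co-treated 18 h with compound at 10, 25 and 50 μM. Firefly luciferase RLU divided by Renilla RRU to normalise transfection efficiency; IC50 taken from concentration-response curve.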

[3] = biological target: T1, Nuclear receptor subfamily 1 group I member 2; test: Antagonist activity against PXR in human HepG2 cells assessed as inhibition of rifaximin-induced CYP3A4 gene expression at 25 uM after 18 hrs by quantitative real-time PCR analysis; format: cell-based; conditions: hepg2, 18 h
[4] = biological target: T1, Nuclear receptor subfamily 1 group I member 2; test: Activity at PXR in human HepG2 cells assessed as up regulation of rifaximin-induced PXR gene expression at 25 uM after 18 hrs by quantitative real-time PCR analysis; conditions: hepg2, 18 h
HepG2 [5] = test: Toxicity in human HepG2 cells expressing human full-length PXR assessed as reduction in cell viability at 50 uM; format: cell-based; conditions: hepg2, 50 µM
[6] = biological target: T1, Nuclear receptor subfamily 1 group I member 2; test: Transactivation of full length human PXR transfected in human HepG2 cells after 18 hrs by luciferase reporter assay relative to rifaximin; format: cell-based
In short: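 In HepG2 transfected with hPXR, RXR, PXRE-luciferase and Renilla plasmids, cells were exposed 18 h to compound at 10 μM, or at 10, 25 and 50 μM for EC50 determination, alongside rifaximin (10 μM) as reference agonist. Firefly signal normalised to Renilla.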

HepG2 [7] = test: Up regulation of full length PXR expression in human HepG2 cells at 10 uM after 18 hrs by quantitative real-time PCR analysis; format: functional, cell-based
[8] = Solubility of the compound; format: physicochemical
[9] = biological target: T1, Nuclear receptor subfamily 1 group I member 2; test: Transactivation of PXR in human HepG2 cells assessed as up regulation of CYP3A4 gene expression at 10 uM after 18 hrs by quantitative Real-time PCR analysis; format: cell-based; conditions: hepg2, 18 h
[10] = biological target: T1, Nuclear receptor subfamily 1 group I member 2; test: Antagonist activity at PXR (unknown origin)

Compound: CC/C(=C(/CC)c1ccc(O)cc1)c1ccc(O)cc1 [DIETHYLSTILBESTROL]
- IC50 [2]: 14.6 µM
- inhibition (INH) [2]: Dose-dependent effect
- inhibition (INH) [3]: Active
- inhibition (INH) [1]: Active
- Activity [4]: Active

Compound: CC/C(=C(/CC)c1ccc(OCCCCO)cc1)c1ccc(OCCCCO)cc1
- Activity (HepG2 [5]): Toxic

Compound: CC/C(=C(/CC)c1ccc(OCCO)cc1)c1ccc(OCCO)cc1
- IC50 [2]: 27.4 µM
- inhibition (INH) [2]: Dose-dependent effect
- inhibition (INH) [3]: Active
- inhibition (INH) [1]: Active
- Activity [4]: Active

Compound: CC/C(=C(/CC)c1ccc(OCCCCOC(C)=O)cc1)c1ccc(OCCCCOC(C)=O)cc1
- solubility [8]: Insoluble

Compound: CC/C(=C(/CC)c1ccc(OC)cc1)c1ccc(OC)cc1
- EC50 [6]: 10.5 µM
- Activity (HepG2 [7]): Active
- Activity [9]: Active

Compound: CC/C(=C(/CC)c1ccc(OCCOC(C)=O)cc1)c1ccc(OCCOC(C)=O)cc1
- inhibition (INH) [1]: Active

Compound: CC/C(=C(/CC)c1ccc(OCCCOC(C)=O)cc1)c1ccc(OCCCOC(C)=O)cc1
- inhibition (INH) [1]: Active

Compound: CC/C(=C(/CC)c1ccc(OCCCO)cc1)c1ccc(OCCCO)cc1
- Activity (HepG2 [5]): Toxic

Compound: Cc1cc(-c2onc(C)c2C(=O)Sc2ccccc2)no1
- IC50 [10]: 0.85 µM

Second part, led by results:

- inhibition (INH) [1]: Not Active
Compound: CC/C(=C(/CC)c1ccc(OS(=O)(=O)[O-])cc1)c1ccc(OS(=O)(=O)[O-])cc1.[Na+].[Na+]

- inhibition (INH) [1]: Not Active
Compound: CC/C(=C(/CC)c1ccc(OCCOS(=O)(=O)[O-])cc1)c1ccc(OCCOS(=O)(=O)[O-])cc1.[Na+].[Na+]

- EC50 [6]: 11.2 µM
Compound: CO[C@H]1/C=C/O[C@@]2(C)Oc3c(C)c(O)c4c(O)c(c5c(nc6cc(C)ccn65)c4c3C2=O)NC(=O)/C(C)=C\C=C\[C@H](C)[C@H](O)[C@@H](C)[C@@H](O)[C@@H](C)[C@H](OC(C)=O)[C@@H]1C [RIFAXIMIN]
- Activity (HepG2 [7]): Active

- inhibition (INH) [1]: Not Active
Compound: CC/C(=C(/CC)c1ccc(OCCCOS(=O)(=O)[O-])cc1)c1ccc(OCCCOS(=O)(=O)[O-])cc1.[Na+].[Na+]

- inhibition (INH) [1]: Not Active
Compound: CC/C(=C(/CC)c1ccc(OCCCCOS(=O)(=O)[O-])cc1)c1ccc(OCCCCOS(=O)(=O)[O-])cc1.[Na+].[Na+]
